In ChEMBL document CHEMBL1144035, “Synthesis, cytostatic and anti-HCV activity of 6-(N-substituted aminomethyl)-, 6-(O-substituted hydroxymethyl)- and 6-(S-substituted sulfanylmethyl)purine nucleosides” (Bioorg Med Chem, 2008):
Calls of active or inactive are those of the source. The rule behind the calls is not given here.

Experiments:
[1] = tested on: HL-60; test: Cell cycle arrest in human HL60 cells by accumulation at G1 phase at 1 umol/L after 72 hrs by flow cytometry; type: functional
[2] = tested on: HL-60; test: Cytostatic activity in human HL60 cells assessed as inhibition of cell growth after 72 hrs by XTT assay; type: functional, cell-based; conditions: HL-60, 72 h
[3] = tested on: HL-60; test: Cell cycle arrest in human HL60 cells by accumulation at G2/M phase at 5 umol/L after 72 hrs by flow cytometry; type: functional
[4] = tested on: Hepatitis C virus; test: Antiviral activity against Hepatitis C virus 1b after 3 days; type: functional, organism-based, Hepacivirus hominis; conditions: genotype 1b, 72 h
[5] = tested on: HL-60; test: Cytostatic activity in human HL60 cells assessed as inhibition of cell growth after 72 hrs; type: functional, cell-based; conditions: for IC50: HL-60, 72 h
In short: (§1)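 Cultures from ATCC lines: mouse leukaemia L1210 (CCL 219), human promyelocytic leukaemia HL60 (CCL 240) and human T-lymphoblastoid CCRF-CEM (CCL 119). Growth inhibition was estimated from the cell count in a haematological analyzer (haemocytometer).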

[6] = tested on: HL-60; test: Cell cycle arrest in human HL60 cells by depletion of cells at S phase after 72 hrs by flow cytometry; type: functional, cell-based
[7] = tested on: HL-60; test: Cell cycle arrest in human HL60 cells by accumulation at G1 phase at 1 umol/L by flow cytometry relative to control; type: functional
In short: (§2)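 HL-60 cells exposed to compound for 72 h at the single concentration in the line; the cell-cycle phase fraction is reported as a change relative to untreated control cells.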

[8] = tested on: HL-60; test: Cell cycle arrest in human HL60 cells by accumulation at S phase at 2.5 umol/L after 72 hrs by flow cytometry; type: functional
[9] = tested on: CCRF-CEM; test: Cytostatic activity in human CCRF-CEM cells assessed as inhibition of cell growth after 72 hrs; type: functional, cell-based; in short: as §1
[10] = tested on: HL-60; test: Cell cycle arrest in human HL60 cells by accumulation at G1 phase after 72 hrs by flow cytometry; type: functional, cell-based
[11] = tested on: HL-60; test: Cell cycle arrest in human HL60 cells by accumulation at S phase at 1 umol/L after 72 hrs by flow cytometry; type: functional
[12] = tested on: HL-60; test: Cell cycle arrest in human HL60 cells by accumulation at G2/M phase at 2.5 umol/L after 72 hrs by flow cytometry; type: functional
[13] = tested on: HL-60; test: Cell cycle arrest in human HL60 cells by accumulation at S phase at 1 umol/L by flow cytometry relative to control; type: functional; in short: as §2
[14] = tested on: L1210; test: Cytostatic activity in mouse L1210 cells assessed as inhibition of cell growth after 72 hrs; type: functional, cell-based; conditions: for IC50: L1210, 72 h; in short: as §1
[15] = tested on: HL-60; test: Cell cycle arrest in human HL60 cells by accumulation at S phase at 5 umol/L after 72 hrs by flow cytometry; type: functional
[16] = tested on: HeLa; test: Cytostatic activity in human HeLa S3 cells assessed as inhibition of cell growth after 48 hrs by XTT assay; type: functional, cell-based
[17] = tested on: HL-60; test: Cell cycle arrest in human HL60 cells by accumulation at G1 phase at 2.5 umol/L after 72 hrs by flow cytometry; type: functional
[18] = tested on: CCRF-CEM; test: Cytostatic activity in human CCRF-CEM cells assessed as inhibition of cell growth after 72 hrs by XTT assay; type: functional, cell-based
[19] = tested on: MT4; test: Cytotoxicity against human MT4 cells after 4 days; type: functional; conditions: MT4, 96 h
In short: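 Cellular toxicity was measured in MT-4 cells, N = 2.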

[20] = tested on: HL-60; test: Cell cycle arrest in human HL60 cells by accumulation at G2/M phase at 1 umol/L by flow cytometry relative to control; type: functional; in short: as §2
[21] = Cytotoxicity against human Huh7 cells after 3 days by MTT method; type: functional; conditions: Huh-7, 72 h
In short: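 Cellular toxicity was read by MTT in Huh-7 cells carrying the con-1 HCV replicon, in duplicate (N = 2).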

[22] = tested on: HL-60; test: Cell cycle arrest in human HL60 cells by accumulation at G2/M phase at 1 umol/L after 72 hrs by flow cytometry; type: functional
[23] = tested on: HL-60; test: Cell cycle arrest in human HL60 cells by accumulation at G1 phase at 5 umol/L after 72 hrs by flow cytometry; type: functional
[24] = tested on: HL-60; test: Cell cycle arrest in human HL60 cells by accumulation at G1 phase at 22.5 umol/L by flow cytometry relative to control; type: functional; in short: as §2
[25] = tested on: HL-60; test: Cell cycle arrest in human HL60 cells by accumulation at G2/M phase at 22.5 umol/L by flow cytometry relative to control; type: functional; in short: as §2
[26] = tested on: HL-60; test: Cell cycle arrest in human HL60 cells by accumulation at S phase at 22.5 umol/L by flow cytometry relative to control; type: functional; in short: as §2
[27] = tested on: HL-60; test: Cell cycle arrest in human HL60 cells by accumulation at G2/M phase at 3 umol/L by flow cytometry relative to control; type: functional; in short: as §2
[28] = tested on: HL-60; test: Cell cycle arrest in human HL60 cells by accumulation at S phase at 3 umol/L by flow cytometry relative to control; type: functional; in short: as §2
[29] = tested on: HL-60; test: Cell cycle arrest in human HL60 cells by accumulation at G1 phase at 3 umol/L by flow cytometry relative to control; type: functional; in short: as §2

Row | IC50 [2] | EC50 [4] | IC50 [5] | IC50 [9] | IC50 [14] | IC50 [18] | SMILES | Activity [6] | Activity [10] | Activity [16] | CC50 [19] | CC50 [21] | Activity [14] | further results
1 | 0.78 µM | 6 µM | 1.88 µM | 0.39 µM | 1.59 µM | 340 nM | [N-]=[N+]=NCc1ncnc2c1ncn2[C@@H]1O[C@H](CO)[C@@H](O)[C@H]1O | Active | Active | inactive | 32 µM | > 250 µM |  | Activity [1]: 54%; Activity [3]: 8%; Activity [7]: 1.57%; Activity [8]: 59%; Activity [11]: 37%; Activity [12]: 8%; Activity [13]: 0.63%; Activity [15]: 69%; Activity [17]: 33%; Activity [20]: 1.3%; Activity [22]: 10%; Activity [23]: 24%
2 | 5 µM | 10 µM | 13.4 µM | 15 µM | > 30 µM | 3200 nM | CSCc1ncnc2c1ncn2[C@@H]1O[C@H](CO)[C@@H](O)[C@H]1O |  |  | inactive | 32 µM | > 100 µM |  | 
3 | 4.37 µM | 15 µM | 14.7 µM | 6.7 µM | 14.3 µM | 3720 nM | OCCN(CCO)Cc1ncnc2c1ncn2[C@@H]1O[C@H](CO)[C@@H](O)[C@H]1O | Active | Active | inactive |  | 10 µM |  | 
4 | 9.1 µM | 7.6 µM | 5.7 µM | 3.4 µM |  | 1960 nM | OC[C@H]1O[C@@H](n2cnc3c(Cn4ccc5ccccc54)ncnc32)[C@H](O)[C@@H]1O |  |  | inactive | 45 µM | > 250 µM | inactive | 
5 |  | 20 µM |  |  |  |  | CC(=O)N(Cc1ncnc2c1ncn2[C@H]1C[C@H](O)[C@@H](CO)O1)C1CCCCC1 |  |  | inactive | > 100 µM | > 100 µM | inactive | Activity [5]: inactive; Activity [9]: inactive
6 | 19.2 µM | > 100 µM | 10.7 µM | 9.2 µM |  | 4650 nM | OC[C@H]1O[C@@H](n2cnc3c(CSCc4ccccc4)ncnc32)[C@H](O)[C@@H]1O |  | Active | inactive |  | > 100 µM | inactive | Activity [24]: 1.99%; Activity [25]: 0.88%; Activity [26]: 0.43%
7 | 3.4 µM | 21 µM | 4 µM |  |  |  | CN(Cc1ncnc2c1ncn2[C@@H]1O[C@H](CO)[C@@H](O)[C@H]1O)c1ccccc1 |  |  | inactive |  | 21 µM | inactive | Activity [27]: 1.08%; Activity [28]: 0.87%; Activity [9]: inactive; Activity [29]: 1.12%
8 | 1.68 µM | 13 µM | 13 µM | 6 µM |  | 1140 nM | COCc1ncnc2c1ncn2[C@@H]1O[C@H](CO)[C@@H](O)[C@H]1O | Active | Active | inactive |  | > 100 µM | inactive | 
